Experimental data taken from ChEMBL document CHEMBL2029207, “Vascular barrier protective effects of eckol and its derivatives” (Bioorg Med Chem Lett, 2012).
Active and inactive are the calls of the source. The rule behind the calls is not given here.

Experiments:
[1] = species on record: Mus musculus; assay: Antiinflammatory activity in mouse assessed as inhibition of CMC-Na-induced leukocyte migration into peritoneal cavity at 10 uM relative to CMC-Na; assay type: functional
How it was run: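 Mice received 1.0% CMC–Na to induce leukocyte migration, with or without test agent. Leukocytes recovered from the peritoneal cavity were counted (×10^6). Percent inhibition is relative to CMC–Na alone, with PBS and kaempferol-3-O-sophoroside as controls. Values are mean ± S.D. of three experiments.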

[2] = tested on: HUVEC; assay: Antiinflammatory activity in HUVEC cells assessed as inhibition of LPS-induced hyperpermeability at 10 uM relative to LPS; assay type: functional; settings: Homo sapiens
How it was run: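 Primary HUVECs were stimulated with LPS at 100 ng/ml, with or without test agent. Permeability was read as albumin flux across the monolayer in a dual-chamber system, by ELISA at OD650. Percent inhibition is relative to LPS alone, with PBS as the negative control and kaempferol-3-O-sophoroside as the positive control. Values are mean ± S.D. of three experiments.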

[3] = tested on: HUVEC; assay: Antiinflammatory activity in HUVEC cells assessed as inhibition of […]-induced monocyte binding to endothelial cells at 10 uM relative to control; settings: Homo sapiens
[4] = tested on: HUVEC; assay: Antiinflammatory activity in HUVEC cells assessed as inhibition of LPS-induced monocyte migration at 10 uM relative to LPS; assay type: functional; settings: Homo sapiens
How it was run: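 Monocyte transendothelial migration was measured across HUVECs stimulated with LPS at 100 ng/ml. The read-out was a migration index, with percent inhibition calculated against LPS alone. Controls were PBS (negative) and kaempferol-3-O-sophoroside (positive). Values are mean ± S.D. of three independent experiments.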

[5] = tested on: HUVEC; assay: Cytotoxicity against HUVEC cells assessed as decrease in cell viability up to 20 uM after 24 hrs; assay type: cell-based; settings: human
How it was run: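 HUVECs were exposed to each agent for 24 h and then assessed in cell viability assays.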

[6] = species on record: Mus musculus; assay: Antiinflammatory activity in mice assessed as inhibition of acetic acid-induced hyperpermeability at 10 uM relative to acetic acid

For `Oc1cc(O)cc(Oc2c(O)cc(O)c3c2Oc2c(O)cc(O)cc2O3)c1` [ECKOL], the “inhibition (INH)” value [1] was 61.7%, the inhibition at 10 µM [2] was 56.5% and the inhibition [3] was “Active”. For the same molecule, the inhibition at 10 µM [4] was 59.6%, the Activity [5] was “Non-toxic” and the inhibition at 10 µM [6] was 52%.

With `O=c1c(O[C@@H]2O[C@H](CO)[C@@H](O)[C@H](O)[C@H]2O[C@@H]2O[C@H](CO)[C@@H](O)[C@H](O)[C@H]2O)c(-c2ccc(O)cc2)oc2cc(O)cc(O)c12` the “inhibition (INH)” value [1] was 69.6%, the inhibition at 10 µM [2] was 76.6% and the inhibition at 10 µM [4] was 69.5%. It also gave an inhibition at 10 µM [6] of 73.9%.

In the case of `CC(=O)Oc1cc(OC(C)=O)cc(Oc2c(OC(C)=O)cc(OC(C)=O)c3c2Oc2c(OC(C)=O)cc(Oc4c(OC(C)=O)cc(Oc5c(OC(C)=O)cc(OC(C)=O)c6c5Oc5c(OC(C)=O)cc(OC(C)=O)cc5O6)cc4OC(C)=O)cc2O3)c1`, the “inhibition (INH)” value [1] is reported as 56.7%, the inhibition at 10 µM [2] is reported as 49.5% and the inhibition at 10 µM [4] is reported as 50.3%. The Activity [5] was “Non-toxic” and the inhibition at 10 µM [6] was 59.5%.

`Oc1cc(O)cc(Oc2c(O)cc(O)c3c2Oc2c(O)cc(Oc4c(O)cc(Oc5c(O)cc(O)c6c5Oc5c(O)cc(O)cc5O6)cc4O)cc2O3)c1` [DIECKOL] was tested, and the “inhibition (INH)” value [1] was 69.9%, the inhibition at 10 µM [2] was 74.9% and the inhibition at 10 µM [4] was 71.3%. The Activity [5] was “Non-toxic” and the inhibition at 10 µM [6] was 74.4%.

`COc1cc(OC)cc(Oc2c(OC)cc(OC)c3c2Oc2c(OC)cc(Oc4c(OC)cc(Oc5c(OC)cc(OC)c6c5Oc5c(OC)cc(OC)cc5O6)cc4OC)cc2O3)c1` was tested, and the “inhibition (INH)” value [1] was 32.4%, the inhibition at 10 µM [2] was 33% and the inhibition at 10 µM [4] was 37.6%. For the same molecule, the Activity [5] was “Non-toxic” and the inhibition at 10 µM [6] was 34.7%.
